Experimental data taken from ChEMBL document CHEMBL4706530, “Synthesis, inhibitory activity and in silico docking of dual COX/5-LOX inhibitors with quinone and resorcinol core” (Eur J Med Chem, 2020).
Activity calls are given as the source filed them. The calls are words filed in the database; no cut-off is given here.

biological target: T1, Polyunsaturated fatty acid 5-lipoxygenase (Homo sapiens, UniProt P09917); experiment: Inhibition of human recombinant 5-LOX assessed as reduction in LTB4 level using 800 uM arachidonic acid as substrate preincubated with enzyme for 10 mins followed by substrate addition and measured after 10 mins by ELISA; conditions: not given
T1 sequence (P09917 whole entry): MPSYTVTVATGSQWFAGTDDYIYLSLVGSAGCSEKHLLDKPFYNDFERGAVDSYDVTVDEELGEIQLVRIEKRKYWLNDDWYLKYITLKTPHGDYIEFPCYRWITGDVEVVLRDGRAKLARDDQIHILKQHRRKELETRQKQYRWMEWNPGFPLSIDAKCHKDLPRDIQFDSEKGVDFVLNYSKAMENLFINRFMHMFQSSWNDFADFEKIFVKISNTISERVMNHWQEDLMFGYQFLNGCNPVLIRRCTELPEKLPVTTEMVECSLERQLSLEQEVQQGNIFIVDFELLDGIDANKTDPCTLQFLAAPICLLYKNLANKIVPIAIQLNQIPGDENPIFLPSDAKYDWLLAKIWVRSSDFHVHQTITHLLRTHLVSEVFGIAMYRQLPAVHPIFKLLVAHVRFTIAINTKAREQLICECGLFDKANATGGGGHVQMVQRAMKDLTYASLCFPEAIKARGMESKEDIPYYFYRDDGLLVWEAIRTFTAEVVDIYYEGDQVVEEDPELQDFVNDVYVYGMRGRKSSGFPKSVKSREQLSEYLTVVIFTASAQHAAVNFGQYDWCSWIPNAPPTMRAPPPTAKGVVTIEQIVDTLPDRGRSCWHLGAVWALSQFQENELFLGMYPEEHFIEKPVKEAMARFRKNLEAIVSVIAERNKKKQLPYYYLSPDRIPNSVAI
Method in brief: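 Human recombinant 5-LOX, 1 unit per reaction, in PBS pH 7.4 containing 1 mM Na2EDTA and 200 µM ATP. Compound in DMSO (DMSO blank) held 10 min at 4°C. CaCl2 added, reaction started with arachidonic acid (800 µM solution) for 10 min at 37°C. Formic acid stop, 1:15 dilution, LTB4 measured by ELISA as % inhibition versus blank. At least three experiments in at least duplicate.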

Row | IC50 [nM] | SMILES
1 | 940 | CCCCCc1cc(O)cc(OC)c1O
2 | 340 | CCCCCCCCCCCC1=CC(=O)C=C(OC)C1=O
3 | 280 | CCCCCCCCCCCc1cc(O)cc(OC)c1O
4 | 790 | CCCCCCCCCCCCCCCC1=CC(=O)C=C(OC)C1=O
5 | 140 | CCCCCCCCCCCCCCCc1cc(O)cc(OC)c1O
6 | 3720 | CCCCCc1cccc(OC)c1O
7 | 1050 | CCCCCCCCCCCCCC1=CC(=O)C=C(OC)C1=O
8 | 1490 | CCCCCCCCCCCCCc1cc(O)cc(OC)c1O
9 | 1020 | CCCCCCCCCCCCCc1cc(OC(C)=O)cc(OC)c1OC(C)=O
10 | 1090 | CCCCCc1cc(OC(C)=O)cc(OC)c1OC(C)=O

tested on: not listed separately; experiment: Selectivity index, ratio of IC50 for ovine COX-1 to IC50 for human recombinant COX-2; conditions: not given

Row | Ratio IC50 | SMILES
11 | 1.88 | CCCCCCCCCCCC1=CC(=O)C=C(OC)C1=O
12 | 1.95 | CCCCCCCCCCCc1cc(O)cc(OC)c1O
13 | 0.98 | CCCCCCCCCCCCCCCc1cc(O)cc(OC)c1O
14 | 1.17 | CCCCCc1cccc(OC)c1O
15 | 2.18 | CCCCCCCCCCCCCc1cc(O)cc(OC)c1O

tested on: not listed separately; experiment: Antioxidant activity assessed as radical scavenging activity at 400 uM measured after 30 mins by DPPH assay; format: functional; conditions: not given
Method in brief: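 Test compounds in methanol, two-fold serial dilution to final 3.125–400 µM, incubated 30 min with DPPH in methanol (stated final […]) at room temperature in the dark. Absorbance read at 517 nm. Trolox and L-ascorbic acid served as positive references. Activity expressed as EC50.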

Row | SMILES | Activity
16 | CCCCCCCCCCCC1=CC(=O)C=C(OC)C1=O | inactive

biological target: T2, Prostaglandin G/H synthase 1 (Ovis aries) (UniProt P05979); experiment: Inhibition of ovine COX-1 assessed as reduction in PGE2 level using 10 uM arachidonic acid as substrate at 20 uM preincubated with enzyme for 5 mins followed by substrate addition and measured after 20 mins by ELISA relative to control; conditions: time 25.0 min
T2 sequence (whole entry): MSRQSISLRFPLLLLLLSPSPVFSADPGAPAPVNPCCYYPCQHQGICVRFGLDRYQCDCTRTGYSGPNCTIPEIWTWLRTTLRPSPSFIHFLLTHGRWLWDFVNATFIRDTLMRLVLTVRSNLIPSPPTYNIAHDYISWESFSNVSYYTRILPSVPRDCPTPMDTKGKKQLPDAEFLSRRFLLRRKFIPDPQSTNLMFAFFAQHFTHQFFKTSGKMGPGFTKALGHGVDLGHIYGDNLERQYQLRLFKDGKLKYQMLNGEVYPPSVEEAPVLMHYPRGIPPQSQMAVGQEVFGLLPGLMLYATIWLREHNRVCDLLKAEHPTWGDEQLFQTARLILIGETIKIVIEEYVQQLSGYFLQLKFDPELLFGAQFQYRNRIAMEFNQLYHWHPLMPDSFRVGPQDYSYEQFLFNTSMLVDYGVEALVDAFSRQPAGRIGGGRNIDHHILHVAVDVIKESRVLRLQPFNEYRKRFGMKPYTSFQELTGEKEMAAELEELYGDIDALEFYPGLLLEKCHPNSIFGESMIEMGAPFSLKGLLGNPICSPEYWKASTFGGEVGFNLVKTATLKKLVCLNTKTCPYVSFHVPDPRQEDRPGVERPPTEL
Method in brief: (§1)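 Enzyme in 100 mM Tris pH 8.0 with 5 µM porcine hematin, 18 mM L-epinephrine and 50 µM Na2EDTA. Compound in DMSO (DMSO blank) 5 min at room temperature. Arachidonic acid (10 µM) added, 20 min at 37°C. Stopped with 10% formic acid, diluted 1:15, PGE2 measured by ELISA at 405 nm as % inhibition versus blank. At least three experiments in at least duplicate. Non-active below 50% inhibition at 20 µM.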

Row | inhibition [%] | SMILES
17 | < 50 | CCCCCc1cc(O)cc(OC)c1O
18 | < 50 | CCCCCCCCCCCCCCCC1=CC(=O)C=C(OC)C1=O
19 | < 50 | CCCCCCCCCCCCCc1cc(OC(C)=O)cc(OC)c1OC(C)=O
20 | < 50 | CCCCCc1cc(OC(C)=O)cc(OC)c1OC(C)=O

biological target: T1, Polyunsaturated fatty acid 5-lipoxygenase; experiment: Inhibition of human recombinant 5-LOX assessed as reduction in LTB4 level using 5 to 80 uM arachidonic acid as substrate preincubated with enzyme for 10 mins followed by substrate addition and measured after 10 mins by ELISA; conditions: not given
Method in brief: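 Human recombinant 5-LOX, 1 unit per reaction, in PBS pH 7.4 with 1 mM Na2EDTA and 200 µM ATP. Compound in DMSO preincubated 10 min at 4°C. CaCl2 added, then arachidonic acid at final 5, 20 or 80 µM, 10 min at 37°C. Stopped with 10% formic acid, diluted 1:15, LTB4 measured by ELISA. Inhibition calculated versus blank at the matching AA level.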

Row | IC50 [nM] | SMILES
21 | 710 | CCCCCCCCCCCC1=CC(=O)C=C(OC)C1=O

biological target: T3, Prostaglandin G/H synthase 1 (Ovis aries, UniProt P05979); experiment: Competitive inhibition of ovine COX-1 assessed as reduction in PGE2 level using 250 nM arachidonic acid as substrate preincubated with enzyme for 5 mins followed by substrate addition and measured after 20 mins by ELISA; conditions: not given
T3 sequence (P05979 whole entry): T2 sequence (whole entry)
Method in brief: (§2)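 Substrate-dependence test. Enzyme in 100 mM Tris pH 8.0 with 5 µM porcine hematin, 18 mM L-epinephrine and 50 µM Na2EDTA. Compound in DMSO (DMSO blank) preincubated 5 min at room temperature. Arachidonic acid added to final 50, 250 or 1250 nM, then 20 min at 37°C. Stopped with 10% formic acid, diluted 1:15, PGE2 quantified by ELISA at 405 nm. Inhibition calculated versus blank at the same AA level.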

Row | IC50 [nM] | SMILES
22 | 2770 | CCCCCCCCCCCC1=CC(=O)C=C(OC)C1=O

biological target: T3, Prostaglandin G/H synthase 1; experiment: Competitive inhibition of ovine COX-1 assessed as reduction in PGE2 level using 1250 nM arachidonic acid as substrate preincubated with enzyme for 5 mins followed by substrate addition and measured after 20 mins by ELISA; conditions: not given; method in brief: as §2

Row | IC50 [nM] | SMILES
23 | > 20000 | CCCCCCCCCCCC1=CC(=O)C=C(OC)C1=O

biological target: T4, Prostaglandin G/H synthase 2 (Homo sapiens, UniProt P35354); experiment: Inhibition of human recombinant COX-2 assessed as reduction in PGE2 level using 10 uM arachidonic acid as substrate preincubated with enzyme for 5 mins followed by substrate addition and measured after 20 mins by ELISA; conditions: not given
T4 sequence (P35354 whole entry): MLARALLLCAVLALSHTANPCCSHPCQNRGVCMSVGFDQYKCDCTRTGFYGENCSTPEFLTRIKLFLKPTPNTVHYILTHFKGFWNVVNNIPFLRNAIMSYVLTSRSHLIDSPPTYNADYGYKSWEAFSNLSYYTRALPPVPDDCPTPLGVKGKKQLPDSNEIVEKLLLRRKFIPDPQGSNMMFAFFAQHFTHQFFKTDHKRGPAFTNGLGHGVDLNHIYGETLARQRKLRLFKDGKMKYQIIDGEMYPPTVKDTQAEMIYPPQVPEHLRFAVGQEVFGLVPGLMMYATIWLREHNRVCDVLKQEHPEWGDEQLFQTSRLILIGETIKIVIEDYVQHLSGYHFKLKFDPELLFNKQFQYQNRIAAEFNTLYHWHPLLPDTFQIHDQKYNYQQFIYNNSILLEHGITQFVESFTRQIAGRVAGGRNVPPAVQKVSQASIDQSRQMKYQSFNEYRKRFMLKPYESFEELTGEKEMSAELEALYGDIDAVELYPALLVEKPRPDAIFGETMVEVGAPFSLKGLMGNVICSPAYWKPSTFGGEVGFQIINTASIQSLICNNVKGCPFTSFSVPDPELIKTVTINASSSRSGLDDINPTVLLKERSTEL

Row | IC50 [nM] | SMILES
24 | 570 | CCCCCCCCCCCC1=CC(=O)C=C(OC)C1=O
25 | 550 | CCCCCCCCCCCc1cc(O)cc(OC)c1O
26 | 8970 | CCCCCCCCCCCCCCCC1=CC(=O)C=C(OC)C1=O
27 | 2710 | CCCCCCCCCCCCCCCc1cc(O)cc(OC)c1O
28 | 4650 | CCCCCc1cccc(OC)c1O
29 | 880 | CCCCCCCCCCCCCC1=CC(=O)C=C(OC)C1=O
30 | 1550 | CCCCCCCCCCCCCc1cc(O)cc(OC)c1O

biological target: T5, Prostaglandin G/H synthase 2 (Homo sapiens) (UniProt P35354); experiment: Inhibition of human recombinant COX-2 assessed as reduction in PGE2 level using 10 uM arachidonic acid as substrate at 20 uM preincubated with enzyme for 5 mins followed by substrate addition and measured after 20 mins by ELISA relative to control; conditions: time 25.0 min; method in brief: as §1
T5 sequence (whole entry): T4 sequence (P35354 whole entry)

Row | inhibition [%] | SMILES
31 | < 50 | CCCCCc1cc(O)cc(OC)c1O
32 | < 50 | CCCCCCCCCCCCCc1cc(OC(C)=O)cc(OC)c1OC(C)=O
33 | < 50 | CCCCCc1cc(OC(C)=O)cc(OC)c1OC(C)=O

biological target: T3, Prostaglandin G/H synthase 1; experiment: Competitive inhibition of ovine COX-1 assessed as reduction in PGE2 level using 50 nM arachidonic acid as substrate preincubated with enzyme for 5 mins followed by substrate addition and measured after 20 mins by ELISA; conditions: not given; method in brief: as §2

Row | IC50 [nM] | SMILES
34 | 800 | CCCCCCCCCCCC1=CC(=O)C=C(OC)C1=O

biological target: T3, Prostaglandin G/H synthase 1; experiment: Inhibition of ovine COX-1 assessed as reduction in PGE2 level using 10 uM arachidonic acid as substrate preincubated with enzyme for 5 mins followed by substrate addition and measured after 20 mins by ELISA; conditions: not given; method in brief: as §1

Row | IC50 [nM] | SMILES
35 | 1070 | CCCCCCCCCCCC1=CC(=O)C=C(OC)C1=O
36 | 1070 | CCCCCCCCCCCc1cc(O)cc(OC)c1O
37 | 2650 | CCCCCCCCCCCCCCCc1cc(O)cc(OC)c1O
38 | 5420 | CCCCCc1cccc(OC)c1O
39 | 250 | CCCCCCCCCCCCCC1=CC(=O)C=C(OC)C1=O
40 | 3380 | CCCCCCCCCCCCCc1cc(O)cc(OC)c1O
